Assay outcomes from PubChem.
Sampled rows, rich in hits. Any-hit rate of the full collection: about 3.7%.
KCNK3 inh = human KCNK3 channel inhibition, primary screen. O14649. CHO-KCNK3 thallium flux, FluxOR fluorescence; active compounds read low. B-score at 10 µM. actives 0.84% (n = 340,000). AID 602410;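 active means B-score under library mean minus 4 SD, starting fluorescence ratio at most library mean plus 5 SD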;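 further: more negative B-score means stronger inhibition of thallium flux through KCNK3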
Kir21 inh = inhibitors of mouse Kir2.1 inward-rectifier potassium channel; P35561; HEK293-Kir2.1, FluxOR thallium flux fluorescence; active compounds read low; B-score at 10 µM; actives 0.85% (n = 310,000);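 active means fluorescence ratio B-score at or below minus 3 SD of library scores, with starting-brightness B-score within 2 SD, cut at about -4.2 in these data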;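 further: channel flux triggered by added potassium and thallium sulfate stimulus; B-score of peak minus minimum fluorescence over baseline after thallium stimulus; more negative B-score means stronger Kir2.1 block with less thallium influx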
KCNQ1 act = human KCNQ1 channel potentiation or activation. P51787. CHO-K1 KCNQ1, thallium flux FluxOR fluorescence; active compounds read high. B-score at 10 µM. actives 0.35% (n = 310,000);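 active means fluorescence ratio B-score, a plate-corrected score, at least three library SD, with initial intensity B-score within 5 SD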
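Assay system: CHO-K1 cells stably expressing KCNQ1; Medium: assay buffer with matched DMSO; Also added: K+/Tl+ depolarizing stimulus; Dosing: single dose; Timing: dye 90 min, compound 20 min, room temperature; Measured by: kinetic FluxOR thallium fluorescence, 10-s 1-Hz baseline, 110-s post-stimulus read; Read-out: peak-minus-minimum fluorescence over initial fluorescence, negative-control normalized, B-scored.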
hERG protect = hERG (human) protection from proarrhythmic block | Q12809 | CHO-hERG, FluxOR thallium flux, dofetilide IC70 present | activation (rescue from dofetilide block), less the hit threshold, % at 10 µM | actives 0.51% (n = 310,000) | AID 1511;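 active means activation above the mean of controls blocked by dofetilide plus 5 SD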;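 further: thallium influx through hERG after potassium depolarization seen as dye fluorescence rise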
KCNQ1 inh = blocks the human KCNQ1 potassium channel; P51787; CHO-K1 KCNQ1, FluxOR thallium flux fluorescence; active compounds read high; B-score at 10 µM; actives 1.3% (n = 310,000); AID 2642;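 active means compounds whose thallium flux B-score, printed positive for inhibition, exceeds three library SD while starting fluorescence stays within three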;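 further: channel opened by potassium depolarization with thallium stimulus after 20 min compound exposure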
KCNK9 block = human KCNK9 channel inhibition | Q9NPC2 | B-score at 10 µM | actives 1.2% (n = 310,000) | HEK293 KCNK9, FluxOR thallium flux fluorescence; active compounds read low | AID 488922;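 active means ratio B-score over 3 SD below the library mean, with starting fluorescence within 5 SD of its mean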;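 further: negative B-score means less thallium flux so channel inhibition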
Target sequence (Q9NPC2 whole entry, looked up): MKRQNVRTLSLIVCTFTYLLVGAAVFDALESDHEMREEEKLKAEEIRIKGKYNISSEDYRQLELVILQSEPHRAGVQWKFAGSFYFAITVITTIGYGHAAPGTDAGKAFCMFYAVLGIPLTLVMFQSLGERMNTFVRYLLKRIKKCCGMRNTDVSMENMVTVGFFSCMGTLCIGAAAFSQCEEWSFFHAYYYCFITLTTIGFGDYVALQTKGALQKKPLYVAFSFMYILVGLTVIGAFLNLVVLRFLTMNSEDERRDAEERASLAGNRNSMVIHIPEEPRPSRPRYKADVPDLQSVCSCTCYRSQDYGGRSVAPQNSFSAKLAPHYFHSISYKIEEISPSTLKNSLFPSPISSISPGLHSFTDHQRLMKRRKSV
An asterisk follows results filed as active; i = inactive; . = not tested or not shown.

SMILES | KCNK3 inh | Kir21 inh | KCNQ1 act | hERG protect | KCNQ1 inh | KCNK9 block
Cc1ccc(S(=O)(=O)N2CCCOC2CNC(=O)C(=O)NCc2ccncc2)cc1 (stereo unspecified) | i | -0.11 | i | -4 | i | i
COc1ccc(S(=O)(=O)Nc2cc(C(C)C)c(O)cc2C)cc1 | i | -1.3 | i | -12 | i | i
Cc1nn(Cc2ccc([N+](=O)[O-])cc2)c(=O)n1N(C)c1ncc(C(F)(F)F)cc1Cl | i | -0.69 | i | -5 | i | i
O=C(NNc1nc2c(F)cc(F)cc2s1)c1ccccc1 | i | 0.28 | 61* | -7 | i | i
CCCn1c(SCC(=O)N2CC(=O)Nc3ccccc32)n[nH]c1=O | i | . | . | . | . | .
O=C(CSc1ncnc2c1cnn2-c1ccccc1)NC1CCCC1 | i | 0.63 | i | -4 | i | i
OC(c1ccccc1)(c1ccccc1)c1nccc2ccccc12 | -10* | . | . | . | . | .
c1ccc(CNc2ncnc3nc[nH]c23)cc1 | i | 0.96 | i | -2 | i | i
CC1CCC(C(C)C)C(OC(=O)Cn2c(-c3ccc(F)cc3)[n+](C)c3ccccc32)C1 (stereo unspecified) | i | . | . | . | . | .
COc1ccc(NC(=O)c2ccco2)cc1NC(=O)c1cccc(F)c1 | i | 0.84 | i | -6 | i | i
c1ccc(CNCCC(Cc2ccccc2)c2ccco2)cc1 (stereo unspecified) | i | -12* | i | -14 | i | i
COC(C[C@@H](O)[C@H](C)[C@@H](O)COCc1ccccc1)OC | i | -0.89 | i | -7 | i | i
CCOC(=O)c1c(C)n(C)c2ccc(O)c(CN3CCN(C)CC3)c12 | i | -0.52 | i | -7 | i | i
COc1ccc(Cl)cc1NC(=S)NCCC(c1ccccc1)c1ccccc1 | i | -3.5 | i | -11 | i | -8.1*
CCn1c(SCC(=O)N2CCOCC2)nnc1C(C)NC(=O)c1ccccc1 (stereo unspecified) | i | 1.3 | i | -4 | i | i
CCN(C(=O)c1ccc(Cl)cc1[N+](=O)[O-])c1ccccc1C | i | -5* | i | -10 | i | i
N#C/C(=C\c1ccc[nH]1)C(=O)Nc1ccccc1[N+](=O)[O-] | i | -0.11 | i | -4 | i | i
CCc1cc2cc(C)cc(C)c2[nH]c1=S | i | -0.01 | i | 9.1* | i | i
O=C(Cc1ccccc1)Nc1ccccc1Sc1ccccc1 | i | -9.2* | i | -5 | i | i
Cn1c(SCC(=O)Nc2cccnc2Cl)nnc1-c1ccco1 | i | . | . | . | . | .
C=CCOc1ccccc1CN(C(=O)CCl)c1ccc2c(c1)OCO2 | i | -4.2* | i | -6 | i | i
Cc1ccc(S(=O)(=O)Nc2nc(-c3ccccc3)cs2)cc1 | i | -0.63 | i | -11 | i | i
O=S(=O)(c1ccc(Cl)cc1)N1CCN=C1SCc1cccc(Cl)c1 | i | -3.9 | i | -7 | i | i
O=C(NC1CCCCC1)C(Cc1ccccc1)NS(=O)(=O)c1cccs1 (stereo unspecified) | i | -1 | i | 7.9* | i | i
O=C(CN1CCN(c2ccc(F)cc2)CC1)N(C1CCCC1)C1CCS(=O)(=O)C1 (stereo unspecified) | i | . | . | . | . | .
SMILES | KCNK3 inh | Kir21 inh | KCNQ1 act | hERG protect | KCNQ1 inh | KCNK9 block
COc1cc(CC(=O)N2CCN(S(=O)(=O)c3ccc(C)cc3)CC2)cc(OC)c1OC | i | . | . | . | . | .
COc1cccc(CC(=O)Nc2nc3ccccc3[nH]2)c1 | i | 0.47 | i | 4.9* | i | i
COc1ccc(NC(=O)CC2CCCCC2)cc1OC | i | -0.39 | i | 5.7* | i | i
COc1ccccc1C1CCN(Cc2ccc(C)cc2)CC1 | i | -0.86 | i | -15 | i | i
O=C(Nc1ccc(N2CCOCC2)cc1)c1ccc(Cl)nc1 | i | 0.53 | i | -3 | i | i
CCOC(=O)c1ccccc1NC(=O)CSc1nc2ccccc2c(=O)n1CCCN1CCOCC1 | -11* | . | . | . | . | .
